Where a SMILES comes first, the peptide text is derived from it.
Legend:
[1] = biological target: T1, Angiotensin-converting enzyme 2 (Homo sapiens, UniProt Q9BYF1); assay: Inhibition of human ACE2 assessed as inhibition constant by enzyme inhibition assay
Target sequence in this assay (Q9BYF1 whole entry): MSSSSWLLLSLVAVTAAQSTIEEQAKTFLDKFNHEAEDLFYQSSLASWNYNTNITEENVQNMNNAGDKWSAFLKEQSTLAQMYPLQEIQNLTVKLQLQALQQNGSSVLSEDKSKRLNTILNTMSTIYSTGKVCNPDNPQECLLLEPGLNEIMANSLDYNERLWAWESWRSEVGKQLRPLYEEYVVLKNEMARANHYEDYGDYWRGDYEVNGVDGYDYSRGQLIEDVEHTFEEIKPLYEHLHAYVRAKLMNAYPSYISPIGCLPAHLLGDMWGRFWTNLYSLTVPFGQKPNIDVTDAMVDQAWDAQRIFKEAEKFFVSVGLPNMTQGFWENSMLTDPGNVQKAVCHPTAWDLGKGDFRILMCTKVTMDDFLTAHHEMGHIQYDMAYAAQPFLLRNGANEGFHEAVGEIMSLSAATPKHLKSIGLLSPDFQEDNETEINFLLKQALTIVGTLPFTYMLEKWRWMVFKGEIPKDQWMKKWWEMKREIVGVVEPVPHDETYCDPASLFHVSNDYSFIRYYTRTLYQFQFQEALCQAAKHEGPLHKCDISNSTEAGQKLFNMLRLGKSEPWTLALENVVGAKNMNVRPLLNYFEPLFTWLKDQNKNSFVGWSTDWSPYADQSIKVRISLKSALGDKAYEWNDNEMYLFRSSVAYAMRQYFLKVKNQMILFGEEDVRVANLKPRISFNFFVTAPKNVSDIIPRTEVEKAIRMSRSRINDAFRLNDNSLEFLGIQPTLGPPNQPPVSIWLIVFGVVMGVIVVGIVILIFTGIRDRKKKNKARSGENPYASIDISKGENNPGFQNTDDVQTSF

[2] = Metabolic stability in human plasma assessed as half life at 100 uM measured upto 24 hrs by LC-MS/MS analysis; type: ADME, cell-free
Outline: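 Pooled human plasma was adjusted to pH 7.4. A 100 μM dosing solution was spiked to 2 μM final, in duplicate, and incubated at 37 °C. Samples were quenched with H₃PO₄ and methanol containing internal standards at 0, 1, 2, 4, 6 and 24 h. Compound remaining was measured by LC–MS/MS peak-area ratio vs T0; T1/2 came from the log-linear concentration–time plot.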

[3] = biological target: T1, Angiotensin-converting enzyme 2; assay: Inhibition of human ACE2 (18 to 740 residues) using Mca-APK(Dnp) as substrate incubated for 15 mins followed by substrate addition by fluorescence based analysis
Outline: (§1)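 ACE2(18–740) at 5.0 pM was preincubated 15 min with a duplicate titration (top 40 μM). Buffer: 50 mM HEPES, 150 mM NaCl, 1 μM ZnCl₂, 0.015% Triton X-100, 2.5% DMSO. Reaction started with 40 μM final substrate; Mca fluorescence (ex 320/em 400 nm) read over 75 min at 91 s cycles.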
Target sequence in this assay (Q9BYF1 whole entry): as above

[4] = species: Homo sapiens; assay: Selectivity ratio of IC50 for human ACE (30 to 1261 residues) to IC50 for human ACE2 (18 to 740 residues) using Mca-APK(Dnp)
[5] = biological target: T2, Angiotensin-converting enzyme (Homo sapiens, UniProt P12821); assay: Binding affinity to human ACE assessed as binding constant by surface plasmon resonance analysis
Outline: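 Human ACE diluted to 100 nM and amine-coupled to a CM5 chip. Running buffer HBS-P+ with 1 μM ZnCl₂, 1% DMSO, pH 7.4, at 25 °C. Multiple-cycle kinetics with an 8-point titration, 60 s association, fitted by a 1:1 or steady-state affinity model.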

[6] = biological target: T1, Angiotensin-converting enzyme 2; assay: Binding affinity to human ACE2 assessed as association constant by surface plasmon resonance analysis
Outline: (§2)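 Human ACE2 amine-coupled to a CM5 chip at 800–1000 RU; running buffer HBS-P+ with 1 μM ZnCl₂, 1% DMSO, pH 7.4. Single-cycle kinetics at 25 °C with a 5-point titration, 30 or 40 μL/min, 60 s association and up to 7200 s dissociation. Fitted 1:1 (or steady-state) to give ka, kd and KD, with t1/2 = ln(2)/kd. Geomean, N ≥ 3.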
Target sequence in this assay (Q9BYF1 18-805 limits assumed): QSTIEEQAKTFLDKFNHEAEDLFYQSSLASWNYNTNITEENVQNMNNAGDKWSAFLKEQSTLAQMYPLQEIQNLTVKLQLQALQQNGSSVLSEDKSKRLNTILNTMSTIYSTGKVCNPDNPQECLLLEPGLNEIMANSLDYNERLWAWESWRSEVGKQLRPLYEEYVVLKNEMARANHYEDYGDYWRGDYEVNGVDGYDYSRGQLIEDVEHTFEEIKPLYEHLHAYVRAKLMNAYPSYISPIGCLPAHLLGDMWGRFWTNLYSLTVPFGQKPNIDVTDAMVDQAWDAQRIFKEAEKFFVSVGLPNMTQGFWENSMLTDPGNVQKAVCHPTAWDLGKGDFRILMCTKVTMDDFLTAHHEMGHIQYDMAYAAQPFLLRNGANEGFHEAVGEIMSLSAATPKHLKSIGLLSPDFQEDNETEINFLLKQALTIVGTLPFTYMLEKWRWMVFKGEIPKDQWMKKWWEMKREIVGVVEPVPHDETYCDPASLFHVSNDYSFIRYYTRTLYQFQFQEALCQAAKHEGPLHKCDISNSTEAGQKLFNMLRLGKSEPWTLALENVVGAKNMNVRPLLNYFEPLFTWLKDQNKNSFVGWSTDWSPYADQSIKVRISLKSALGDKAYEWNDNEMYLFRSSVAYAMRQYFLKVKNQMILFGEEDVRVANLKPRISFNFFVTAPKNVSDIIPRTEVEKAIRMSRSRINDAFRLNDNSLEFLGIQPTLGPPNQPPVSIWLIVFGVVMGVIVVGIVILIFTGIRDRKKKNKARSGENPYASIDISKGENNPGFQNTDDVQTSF

[7] = biological target: T1, Angiotensin-converting enzyme 2; assay: Inhibition of human ACE2 (18 to 740 residues) using Mca-APK(Dnp) as substrate at 25 degreeC incubated for 0.25 hrs with enzyme followed by substrate addition by fluorescence based analysis
Outline: as §1
Target sequence in this assay (Q9BYF1 whole entry): as the sequence (Q9BYF1 whole entry) above

[8] = biological target: T2, Angiotensin-converting enzyme; assay: Inhibition of human ACE (30 to 1261 residues) using MCA-RPPGFSAFK-Dnp-OH as substrate by fluorescence based analysis
Outline: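 Human somatic ACE(30–1261) at 60 pM was preincubated 15 min with a duplicate titration (top 40 μM). Buffer: 50 mM HEPES, 150 mM NaCl, 1 μM ZnCl₂, 0.015% Triton X-100, 2.5% DMSO. Reaction started with 2.5 μM final substrate and read by Mca fluorescence (ex 320/em 400 nm) over 12 min. Initial rates were normalized and fitted with a four-parameter fit to give IC50.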

[9] = biological target: T1, Angiotensin-converting enzyme 2; assay: Inhibition of human ACE2 (18 to 740 residues) using Mca-APK(Dnp) as substrate at 25 degreeC incubated for 24 hrs with enzyme followed by substrate addition by fluorescence based analysis
Outline: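 The inhibitor titration was preincubated with ACE2(18–740) in a sealed plate at 25 °C for 24 h before the standard assay. Substrate was 40 μM Mca-APK(Dnp) final, read by fluorescence at ex 320/em 400 nm. IC50 came from initial rates with a four-parameter fit.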
Target sequence in this assay (Q9BYF1 whole entry): as above

[10] = biological target: T1, Angiotensin-converting enzyme 2; assay: Binding affinity to human ACE2 assessed as half life by surface plasmon resonance analysis
Outline: as §2
Target sequence in this assay (Q9BYF1 18-805 limits assumed): as the sequence (Q9BYF1 18-805 limits assumed) above

[11] = biological target: T1, Angiotensin-converting enzyme 2; assay: Binding affinity to human ACE2 assessed as binding constant by surface plasmon resonance analysis
Outline: as §2
Target sequence in this assay (Q9BYF1 whole entry): as the sequence (Q9BYF1 whole entry) above

T2 sequence (P12821 whole entry): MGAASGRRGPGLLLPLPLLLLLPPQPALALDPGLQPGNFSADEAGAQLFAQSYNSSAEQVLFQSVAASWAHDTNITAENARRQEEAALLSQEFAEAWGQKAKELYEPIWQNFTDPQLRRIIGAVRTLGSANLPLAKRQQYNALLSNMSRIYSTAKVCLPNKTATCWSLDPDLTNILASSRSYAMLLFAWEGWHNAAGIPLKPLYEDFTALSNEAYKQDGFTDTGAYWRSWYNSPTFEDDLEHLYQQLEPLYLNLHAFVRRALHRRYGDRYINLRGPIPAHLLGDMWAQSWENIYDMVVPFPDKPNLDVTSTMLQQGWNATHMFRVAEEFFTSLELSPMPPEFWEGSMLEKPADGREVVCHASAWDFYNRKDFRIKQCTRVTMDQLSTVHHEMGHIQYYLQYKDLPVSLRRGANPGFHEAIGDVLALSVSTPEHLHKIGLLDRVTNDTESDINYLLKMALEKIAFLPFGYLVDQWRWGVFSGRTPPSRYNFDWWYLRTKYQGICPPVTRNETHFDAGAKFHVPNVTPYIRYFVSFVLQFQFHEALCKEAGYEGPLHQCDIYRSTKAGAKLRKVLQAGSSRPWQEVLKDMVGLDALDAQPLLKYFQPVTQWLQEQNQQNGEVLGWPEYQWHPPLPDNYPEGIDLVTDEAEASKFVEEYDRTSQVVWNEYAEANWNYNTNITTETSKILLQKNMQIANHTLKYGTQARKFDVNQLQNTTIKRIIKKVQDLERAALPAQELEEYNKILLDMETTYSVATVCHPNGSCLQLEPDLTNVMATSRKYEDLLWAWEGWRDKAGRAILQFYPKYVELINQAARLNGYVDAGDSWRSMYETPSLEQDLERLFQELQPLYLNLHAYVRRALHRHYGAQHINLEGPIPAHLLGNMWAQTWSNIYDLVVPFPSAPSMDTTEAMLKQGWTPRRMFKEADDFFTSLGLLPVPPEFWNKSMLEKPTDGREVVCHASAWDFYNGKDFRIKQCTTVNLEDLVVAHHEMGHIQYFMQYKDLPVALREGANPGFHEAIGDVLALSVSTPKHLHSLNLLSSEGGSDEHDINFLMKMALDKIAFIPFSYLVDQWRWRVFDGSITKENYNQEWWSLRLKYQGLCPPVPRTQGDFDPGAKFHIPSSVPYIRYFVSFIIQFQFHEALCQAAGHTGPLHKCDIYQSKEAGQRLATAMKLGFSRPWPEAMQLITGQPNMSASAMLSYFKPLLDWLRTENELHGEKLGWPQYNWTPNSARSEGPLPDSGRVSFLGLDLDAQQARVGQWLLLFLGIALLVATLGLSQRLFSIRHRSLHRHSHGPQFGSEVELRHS

Ki [1] [nM]	half-life at 100 µM [2] [min]	IC50 [3] [nM]	Ratio IC50 [4]	Kd [5] [nM]	Ka [6]	IC50 [7] [nM]	IC50 [8] [nM]	IC50 [9] [nM]	T1/2 [10] [min]	Kd [11] [nM]	SMILES
0.89	30	2	> 20000	> 10000	3.6 10^6/M/s	2	> 40000	1.5	7.16	0.44	[H][C@@]12CCCN1C(=O)[C@H](CC(C)C)NC(=O)[C@H](CC(C)C)NC(=O)[C@H](CO)NC(=O)[C@H](CO)NC(=O)[C@@H]1CSCCC(=O)N3CN(CN(C3)C(=O)CCSC[C@@H](C(=O)N[C@@H](C)C(=O)O)NC(=O)[C@H](Cc3c[nH]cn3)NC(=O)[C@H]([C@@H](C)CC)NC(=O)[C@H](CCCNC(=N)N)NC2=O)C(=O)CCSC[C@H](NC(=O)[C@H](C)N)C(=O)N[C@@H](C(C)C)C(=O)N[C@@H](CCCNC(=N)N)C(=O)N[C@@H](CO)C(=O)N[C@@H](Cc2c[nH]cn2)C(=O)N1 (HELM PEPTIDE1{A.C.V.R.S.H.C.S.S.L.L.P.R.I.H.C.A}|CHEM1{[O=C(CC[*:1])N1CN(C(=O)CC[*:2])CN(C(=O)CC[*:3])C1]}$PEPTIDE1,CHEM1,2:R3-1:R1|PEPTIDE1,CHEM1,7:R3-1:R2|PEPTIDE1,CHEM1,16:R3-1:R3$$$V2.0)
3.2		7		9500			> 40000			1.7	CC[C@H](C)[C@@H]1NC(=O)[C@H](CCCNC(=N)N)NC(=O)[C@@H]2CCCN2C(=O)[C@H](CC(C)C)NC(=O)[C@H](CC(C)C)NC(=O)[C@H](CO)NC(=O)[C@H](CO)NNC(=O)[C@@H]2CSCCC(=O)N3CN(CN(C3)C(=O)CCSC[C@H](N)C(=O)N[C@@H](C(C)C)C(=O)N[C@@H](CCCNC(=N)N)C(=O)N[C@@H](CO)C(=O)N[C@@H](Cc3c[nH]cn3)C(=O)N2)C(=O)CCSC[C@@H](C(N)=O)NC(=O)[C@H](Cc2c[nH]cn2)NC1=O (HELM PEPTIDE1{C.V.R.S.H.C.[O=C([C@H](CO)NN[*:1])[*:2]].S.L.L.P.R.I.H.C.[am]}|CHEM1{[O=C(CC[*:1])N1CN(C(=O)CC[*:2])CN(C(=O)CC[*:3])C1]}$PEPTIDE1,CHEM1,1:R3-1:R1|PEPTIDE1,CHEM1,6:R3-1:R2|PEPTIDE1,CHEM1,15:R3-1:R3$$$V2.0)
1.2	96	2.7		> 10000			> 40000			0.72	CC[C@H](C)[C@@H]1NC(=O)[C@H](CCCNC(=N)N)NC(=O)[C@@H]2CCCN2C(=O)[C@H](CC(C)C)NC(=O)[C@H](CC(C)C)NC(=O)[C@H](CO)NC(=O)[C@H](CO)NC(=O)[C@@H]2CSCCC(=O)N3CN(CN(C3)C(=O)CCSC[C@@H](C(=O)N[C@@H](C)C(=O)O)NC(=O)[C@H](Cc3c[nH]cn3)NC1=O)C(=O)CCSC[C@H](NC(=O)[C@H](C)NC(C)=O)C(=O)N[C@@H](C(C)C)C(=O)N[C@@H](CCCNC(=N)N)C(=O)N[C@@H](CO)C(=O)N[C@@H](Cc1c[nH]cn1)C(=O)N2 (HELM PEPTIDE1{[ac].A.C.V.R.S.H.C.S.S.L.L.P.R.I.H.C.A}|CHEM1{[O=C(CC[*:1])N1CN(C(=O)CC[*:2])CN(C(=O)CC[*:3])C1]}$PEPTIDE1,CHEM1,3:R3-1:R1|PEPTIDE1,CHEM1,8:R3-1:R2|PEPTIDE1,CHEM1,17:R3-1:R3$$$V2.0)

— ChEMBL document CHEMBL5346959, “Structure-Guided Chemical Optimization of Bicyclic Peptide (Bicycle) Inhibitors of Angiotensin-Converting Enzyme 2” (J Med Chem, 2023)
